This passage reports yeast fitness results from the RNAGym collection of RNA variant scans (doi:10.1126/science.aae0568).

This sample holds only a part of the variants without activity.

The labels stand for the following.
B1: tRNA (parent)
chain: GUUCCGUUGGCGUAAUGGUAACGCGUCUCCCUCCUAAGGAGAAGACUGCGGGUUCGAGUCCCGUACGGAACG

The series covers variants of B1. Briefly: yeast fitness relative to wild type (ratio to wild type); higher = fitter; tRNA-Arg(CCU), competitive growth, 37 C, YPD. An outline of the steps: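 Variants of the tRNA-Arg(CCU) gene, chemically synthesised with a 3% per-site mutation rate at 69 sites, were placed at the native genomic locus in Saccharomyces cerevisiae. The pooled strains were competed in YPD at 37°C for 24 hours in six parallel replicates. Gene amplicons from the start population and from each end population were read by 100-nucleotide paired-end sequencing. Darwinian fitness relative to wild type came from changes in genotype frequencies; genotypes needed ≥ 100 starting reads, and estimates < 0.5 were set to 0.5.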
For the variant A14G A37C G56A, the yeast fitness is no more than 0.5.
As to A14G U19A A20G A40U, the yeast fitness was no more than 0.5.
The result for A14U U53C reads 0.613; that for A14C A36G A43U G68A, 0.522; that for A14G U19A C27U C34U C66U, no more than 0.5.
Take A14U A40G A45U G56A: the yeast fitness was no more than 0.5.
Turning to A14U A37G G44C A45C G50A C55G, the yeast fitness was 0.594.
The result for A14G C30A C46U G52C C66U reads no more than 0.5; that for A14U G38C C46A, 0.551; that for A14G C31G A37G, no more than 0.5.
On to A14G A45U C61U, for which the yeast fitness was 0.665.
For A14G C61G, the yeast fitness was found to be 0.721.
To A14U U28A U59C C60G belongs no more than 0.5.
The result for A14C C34A C61U U64A A69G reads no more than 0.5; that for A14C A20U C31U G38C U59A, no more than 0.5.
To A14G A36G A45U belongs 0.534; to A14G A37G, 0.718.
Consider A14G G39A, for which the yeast fitness came out at 0.751.
In the case of A14U G52A G68C, the yeast fitness is no more than 0.5.
To A14G C34G A43C U47C belongs 0.533.
To A14C C31U A69U belongs no more than 0.5.
The result for A14C C27G C46G C62U reads no more than 0.5; that for A14U C30A A43U C49U, 0.545.
On to A14U C24G A57C, for which the yeast fitness is no more than 0.5.
To A14C C55G A57U C62U belongs no more than 0.5.
Regarding A14C A20G A42C G48C, the yeast fitness was no more than 0.5.
The result for A14U G23C C55G reads no more than 0.5; that for A14G A42G C46G, 0.517.
With A14G U64C, the yeast fitness was 0.924.
As to A14C U32G G58A A65C, the yeast fitness was 0.645.
The result for A14U G25A C30G C62G reads no more than 0.5; that for A14G A36U A37G C46A G48A, no more than 0.5; that for A14C C22A C46A, 0.605.
Turning to A14G C31U G58C G68A, the yeast fitness was no more than 0.5.
To A14G A21G belongs 0.989.
To A14G A21C belongs 0.866.
Consider A14U U35C U53G, for which the yeast fitness stood at 0.634.
To A14G C29U G52C belongs no more than 0.5.
In the case of A14G A15C C46A A69U, the yeast fitness was no more than 0.5.
To A14C U35C A69U belongs no more than 0.5; to A14U A15C A40G U47C G56C G67C, no more than 0.5.
To A14G A43G G52C U53C G63C belongs no more than 0.5; to A14G C22U C24U A65C, no more than 0.5.
Consider A14U C31U C34A A45U C49U, for which the yeast fitness was no more than 0.5.
Consider A14U U16G C33G G50A G58C G63C, for which the yeast fitness was no more than 0.5.
Turning to A14C G23A A45U C61U, the yeast fitness was 0.782.
Regarding A14G G25A C30A, the yeast fitness was found to be 0.563.
To A14U belongs 0.667.
To A14G belongs 0.796; to A14C, 0.868.
As for A14C C24G G39A, the yeast fitness is no more than 0.5.
As for A14U A15U C49U G56C, the yeast fitness is no more than 0.5.
A14G G56U A65U G68C: the yeast fitness is no more than 0.5.
To A14C A15U C27U U32C U35G A70U belongs no more than 0.5; to A14G C33U G63A, 0.614; to A14G C55U A65G, 0.513.
Consider A14U U26G G56A A65G C66U, for which the yeast fitness is no more than 0.5.
Consider A14G C34U C49A C60U, for which the yeast fitness came out at 0.512.
For the variant A14U U35A G52A C61G C66A, the yeast fitness was no more than 0.5.
Regarding A14U C31A C66A, the yeast fitness is no more than 0.5.
For A14G A20C C31G A45U G48C, the yeast fitness is no more than 0.5.
For A14G C31U A37G A45C A70G, the yeast fitness is no more than 0.5.
In the case of A14G C62U, the yeast fitness came to 0.937.
On to A14C C29U C30G C31A C34A G52C, for which the yeast fitness was no more than 0.5.
The result for A14G A20G A42U reads 0.696; that for A14G C29U A37G A65G, no more than 0.5.
Regarding A14G G18A C22G C49A, the yeast fitness was no more than 0.5.
The result for A14G C31U U35C A40G A65U reads no more than 0.5; that for A14U U16G U19A A42G, 0.512.
In the case of A14G G23U G58A, the yeast fitness is no more than 0.5.
As for A14U U16A C27G A40U A57U C66A, the yeast fitness is no more than 0.5.
The result for A14U G23A C31U A43U reads no more than 0.5; that for A14C C34U A36G G39C, 0.535.
Take A14U A45C U47C C55U A65C A69C: the yeast fitness is no more than 0.5.
The result for A14C A21C C46A C49U reads no more than 0.5; that for A14U G23U G68C, 0.514; that for A14C U47C, 0.79.
Turning to U13G U47G C66U, the yeast fitness is no more than 0.5.
For A14U C30A, the yeast fitness turned out to be 0.565.
The result for A14U C30U reads 0.558; that for A14C U28A A42U U54A, no more than 0.5; that for A14G C27G C34G A37U U64A, 0.667.
To A14C C55A A65U belongs no more than 0.5; to A14C G17C G18A G23C, 0.554; to A14C C24G C31A C33G G44C, 0.584.
To A14U U26C A57U belongs no more than 0.5; to A14G A45G C61A, no more than 0.5; to A14U U47A A69G, 0.66.
Turning to A14G U32G A45G A69U, the yeast fitness is no more than 0.5.
The result for A14U U26A C62G reads no more than 0.5.
For the variant A14G C29U, the yeast fitness came to 0.988.
Regarding A14G C24U A65U, the yeast fitness was found to be 0.54.
For the variant A14G G52A, the yeast fitness turned out to be 0.631.
Take A14C C46G C62U C66U: the yeast fitness is no more than 0.5.
As for A14G U26A C27G, the yeast fitness is no more than 0.5.
To A14G A15G A45U C66U belongs 0.619; to A14C C29G G48C G67A, no more than 0.5.
To A14U C29U A37U C49A G67A belongs no more than 0.5.
As for A14G U28C G67A, the yeast fitness was found to be 0.534.
To A14G G18C C60A C66U belongs no more than 0.5; to A14C C30U A37C, 0.552.
Regarding A14G G23A U64G A69U, the yeast fitness is no more than 0.5.
To A14C A45U G50C C66G belongs no more than 0.5.
To A14C C29A G50A G68C A70C belongs no more than 0.5; to A14U G52C, no more than 0.5.
A14U U16A G25A A37G: the yeast fitness is no more than 0.5.
Turning to A14C A20G, the yeast fitness came to 0.647.
To A14U C62U C66G belongs no more than 0.5; to A14C U16C G51C G58A, 0.528; to A14G A45G G50A, no more than 0.5.
The result for A14U C30U C62A reads no more than 0.5.
Consider A14G G58C C66A, for which the yeast fitness was no more than 0.5.
On to A14U G23C C29G G51A G56C, for which the yeast fitness was no more than 0.5.
As for A14U G44C G50A, the yeast fitness is no more than 0.5.
To A14U C30G U32G belongs no more than 0.5; to A14U C22G A57C G63C C66U, 0.578.
The result for A14C C30U A43G reads no more than 0.5; that for A14G U26G A37U A45U G51A A65C, no more than 0.5.
A14G A36U A65G: the yeast fitness is no more than 0.5.
The result for A14U G25A U35A G39U A65G reads no more than 0.5; that for A14C C22G G25A C31U, 0.528.
On to A14G C27A C49G U53A C62A, for which the yeast fitness is no more than 0.5.
The result for A14U A43C U54A reads no more than 0.5; that for A14G U19C C60G, no more than 0.5.
To A14U A15G C34G C61U A70C belongs no more than 0.5.
As for U13G U32A C33A, the yeast fitness is no more than 0.5.
As to A14C U59C, the yeast fitness was 0.687.
To A14G A15U G39U C61U belongs no more than 0.5; to A14G C31U G68A, 0.568.
To A14U G23U C61G belongs no more than 0.5; to A14U G17A G23C C29U C34G A45C U54G, no more than 0.5.
To A14C U16A G41C belongs no more than 0.5; to A14G U19A C27G U28A C34A A36G A43G, 0.608.
As to A14U A40U U54A C55U U64C, the yeast fitness was no more than 0.5.
A14C C24A A37G C60U: the yeast fitness was no more than 0.5.
To A14G A15G U35C belongs 0.572.
As for A14G C33G A70U, the yeast fitness was 0.545.
To A14C A21U C46A A69C belongs 0.59; to A14U C34G C49G C66U, no more than 0.5; to A14U C62G, 0.692.
The result for A14C A21C C24U A36U A43U C55U reads no more than 0.5.
Consider A14C G44C, for which the yeast fitness stood at 0.577.
Take A14U A37C C46U C61G: the yeast fitness is no more than 0.5.
Turning to A14U U16G U19A A42G G52A, the yeast fitness was no more than 0.5.
As to A14C C30A A36G C62U G63A A70U, the yeast fitness was no more than 0.5.
The result for U13G U26C C49G reads no more than 0.5.
Regarding A14U C34G A37C A57C, the yeast fitness is no more than 0.5.
A14G C29G C31U A70G: the yeast fitness was no more than 0.5.
The result for A14G C29G C31U A70C reads 0.51; that for A14C U26A C29U C49U C62G G68C, 0.519.
As for A14G C49G G56C, the yeast fitness was no more than 0.5.
For A14U A37U U47C, the yeast fitness was no more than 0.5.
In the case of A14U A37U U47A, the yeast fitness was determined as 0.632.
To A14C A21G U53A belongs no more than 0.5; to A14U C49A G68A, no more than 0.5; to A14U C34G C66U, no more than 0.5.
For A14U U26A G58C, the yeast fitness was no more than 0.5.
To A14C C55G G68C belongs no more than 0.5.
The result for A14C C34A G48C reads no more than 0.5; that for A14G G25A A36G A42U G68C, 0.576.
For A14G U16G G18C U59A A65U, the yeast fitness is no more than 0.5.
As for A14G G48A C62A, the yeast fitness was 0.65.
With A14U A45C G56A, the yeast fitness was 0.581.
To A14C G23C A36U belongs 0.68; to A14C C34A A37G A70U, no more than 0.5; to A14G G18A C55U, no more than 0.5.
The result for A14G C22U C34U U54C C55A reads no more than 0.5.
